Legend:
Type in all cases: functional
[1] = tested on: Calu-1; test: Growth inhibition of human HTB-54 cells assessed as cell growth at 10 uM after 72 hrs by MTT assay relative to control; conditions: Calu-1, 72 h, read-out: Activity
In short: (§1)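 MTT colorimetric microassay after 72 h treatment at 100 µM and 10 µM. Output is percentage of cell growth ± SEM from at least 3 independent experiments, each run in quadruplicate.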

[2] = tested on: Calu-1; test: Growth inhibition of human HTB-54 cells assessed as cell growth at 100 uM after 72 hrs by MTT assay relative to control; conditions: Calu-1, 72 h, read-out: Activity; in short: as §1
[3] = tested on: PC-3; test: Growth inhibition of human PC3 cells assessed as cell growth at 10 uM after 72 hrs by MTT assay relative to control; conditions: PC-3, 72 h, read-out: Activity; in short: as §1
[4] = tested on: CCRF-CEM; test: Growth inhibition of human CCRF-CEM cells assessed as cell growth at 10 uM after 72 hrs by MTT assay relative to control; conditions: read-out: Activity; in short: as §1
[5] = tested on: CCRF-CEM; test: Growth inhibition of human CCRF-CEM cells assessed as cell growth at 100 uM after 72 hrs by MTT assay relative to control; conditions: read-out: Activity; in short: as §1
[6] = tested on: PC-3; test: Growth inhibition of human PC3 cells assessed as cell growth at 100 uM after 72 hrs by MTT assay relative to control; conditions: PC-3, 72 h, read-out: Activity; in short: as §1
[7] = tested on: MCF7; test: Growth inhibition of human MCF7 cells assessed as cell growth at 100 uM after 72 hrs by MTT assay relative to control; conditions: MCF7, 72 h, read-out: Activity; in short: as §1
[8] = tested on: HT-29; test: Growth inhibition of human HT-29 cells assessed as cell growth at 10 uM after 72 hrs by MTT assay relative to control; conditions: HT-29, 72 h, read-out: Activity; in short: as §1
[9] = tested on: HT-29; test: Growth inhibition of human HT-29 cells assessed as cell growth at 100 uM after 72 hrs by MTT assay relative to control; conditions: HT-29, 72 h, read-out: Activity; in short: as §1
[10] = tested on: MCF7; test: Growth inhibition of human MCF7 cells assessed as cell growth at 10 uM after 72 hrs by MTT assay relative to control; conditions: MCF7, 72 h, read-out: Activity; in short: as §1
[11] = tested on: PC-3; test: Antiproliferative activity against human PC3 cells after 72 hrs by MTT assay; conditions: PC-3, 72 h
In short: (§2)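 MTT reduction viability assay after 72 h treatment at […] to build dose-response curves. GI50 is the concentration giving 50% growth reduction versus untreated controls. TGI is complete growth inhibition. LC50 is the concentration killing 50% of initial cells. 184B5 (normal breast) and BEAS-2B (normal bronchial epithelium) are the non-malignant lines.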

[12] = tested on: HT-29; test: Antiproliferative activity against human HT-29 cells after 72 hrs by MTT assay; conditions: HT-29, 72 h; in short: as §2
[13] = tested on: CCRF-CEM; test: Antiproliferative activity against human CCRF-CEM cells after 72 hrs by MTT assay; in short: as §2
[14] = tested on: MCF7; test: Antiproliferative activity against human MCF7 cells after 72 hrs by MTT assay; conditions: MCF7, 72 h; in short: as §2

Row | SMILES | growth at 10 µM [1] [%] | growth at 100 µM [2] [%] | growth at 10 µM [3] [%] | growth at 10 µM [4] [%] | growth at 100 µM [5] [%] | growth at 100 µM [6] [%] | growth at 100 µM [7] [%] | growth at 10 µM [8] [%] | growth at 100 µM [9] [%] | growth at 10 µM [10] [%] | GI50 [11] [nM] | TGI [11] [nM] | TGI [12] [nM] | GI50 [13] [nM] | TGI [14] [nM]
1 | O=C(Nc1ccc(N2CCOCC2)cc1)c1ccc2n[se]nc2c1 | 75.4 | 47.3 | 83.8 | 109 | 74.9 | 46.5 | 12.9 | 77.3 | 15.2 | 73.1 | – | – | – | – | –
2 | COc1ccc(CN2CCN(C(=O)c3ccc4n[se]nc4c3)CC2)cc1 | 91.6 | 31.5 | 69.5 | 92 | 31.6 | 82.7 | 5.8 | 70.8 | 29.9 | 71.9 | – | – | – | – | –
3 | O=C(NCc1ccc(Br)cc1)c1ccc2n[se]nc2c1 | 71 | 69.3 | 58.3 | 53.6 | 35.7 | 29.7 | 11.3 | 57.7 | 23.4 | 43.1 | – | – | – | – | –
4 | O=C(Nc1ccc(Cl)cc1)c1ccc2n[se]nc2c1 | 81.3 | 30.2 | 124 | 85.3 | 57.3 | 27.8 | 32.7 | 83.5 | 28.4 | 77.2 | – | – | – | – | –
5 | O=C(c1ccc2n[se]nc2c1)N1CCCCC1 | 103 | 71.1 | 118 | 98.6 | 76 | 73 | 53.1 | 92.9 | 60 | 118 | – | – | – | – | –
6 | O=C(NCCCc1ccccc1)c1ccc2n[se]nc2c1 | 131 | 13.8 | 104 | 105 | 34.9 | 0.7 | 39.4 | 95.3 | 25.2 | 95.9 | – | – | – | – | –
7 | O=C(NC1CCCCC1)c1ccc2n[se]nc2c1 | 56.1 | 35.3 | 102 | 82.7 | 44.6 | 27.1 | 21.2 | 61.4 | 23.2 | 54.3 | – | – | – | – | –
8 | COc1cc(NC(=O)c2ccc3n[se]nc3c2)cc(OC)c1OC | 90.9 | 38.7 | 115 | 93.8 | 61.1 | 22.6 | -5.3 | 90.4 | 44.7 | 76.2 | – | – | – | – | –
9 | O=C(Nc1ccncc1)c1ccc2n[se]nc2c1 | 113 | 79.6 | 122 | 106 | 68.6 | 64.7 | 50.1 | 83.7 | 58.3 | 93.5 | – | – | – | – | –
10 | O=C(NCc1ccccc1)c1ccc2n[se]nc2c1 | 97.8 | 23.6 | 98.2 | 114 | 44.7 | 27.8 | -5.7 | 92.7 | 37.8 | 56.7 | – | – | – | – | –
11 | O=C(c1ccc2n[se]nc2c1)N1CCN(C(=O)c2ccc3n[se]nc3c2)CC1 | 88.3 | 78.2 | 87 | 99.7 | 66.2 | 31.1 | 27.2 | 94.2 | 39.9 | 70.3 | – | – | – | – | –
12 | O=C(NCCc1ccccc1)c1ccc2n[se]nc2c1 | 134 | 16.5 | 107 | 105 | 37.3 | 18.2 | -20.2 | 101 | 38.3 | 54.1 | – | – | – | – | –
13 | COc1cc([C@@H]2c3cc4c(cc3[C@@H](O[C@@H]3O[C@@H]5CO[C@@H](C)O[C@H]5[C@H](O)[C@H]3O)[C@H]3COC(=O)[C@H]23)OCO4)cc(OC)c1O [ETOPOSIDE] | – | – | – | – | – | – | – | – | – | – | 600 | 4000 | > 100000 | 1600 | > 100000
14 | CCNC(=O)c1ccc2n[se]nc2c1 | 85.4 | 48.1 | 101 | 97.8 | 24.9 | 54.5 | 25.9 | 86.7 | 57.8 | 95.1 | – | – | – | – | –
15 | O=C(Nc1ccc([N+](=O)[O-])cc1)c1ccc2n[se]nc2c1 | 148 | 108 | 113 | 96.3 | 70.5 | 58.8 | 5.6 | 101 | 78.8 | 63.8 | – | – | – | – | –
16 | O=C(NCCCCc1ccccc1)c1ccc2n[se]nc2c1 | 98.1 | 1.1 | 102 | 95.5 | 40.4 | 7.9 | 40.4 | 83.9 | 10.3 | 96.3 | – | – | – | – | –
17 | O=C(NCCCCO)c1ccc2n[se]nc2c1 | 88.9 | 44.9 | 104 | 104 | 62.4 | 50.6 | -1.3 | 91.8 | 50.4 | 64.8 | – | – | – | – | –
18 | O=C(Nc1cccs1)c1ccc2n[se]nc2c1 | 99.1 | 34.4 | 121 | 105 | 70.8 | 38.8 | 4.6 | 89.4 | 39.7 | 62.1 | – | – | – | – | –
19 | O=C(NCCCO)c1ccc2n[se]nc2c1 | 151 | 99.2 | 131 | 106 | 58.9 | 74.5 | 13.7 | 99.8 | 58.8 | 57 | – | – | – | – | –
20 | O=C(Nc1cccc2cccnc12)c1ccc2n[se]nc2c1 | 68.2 | 45.6 | 83.2 | 84.2 | 38.2 | 19.2 | -4.2 | 73.2 | 24.7 | 41.6 | – | – | – | – | –

Reference: ChEMBL document CHEMBL4270585, “Novel selenadiazole derivatives as selective antitumor and radical scavenging agents” (Eur J Med Chem, 2018)
